Laboratory results as given in ChEMBL document CHEMBL3865830, “Multifunctional diamine AGE/ALE inhibitors with potential therapeutical properties against Alzheimer's disease” (Eur J Med Chem, 2016).
The source made the active and inactive calls. No cut-off for these calls is given here.

Legend:
[1] = species: Rattus norvegicus; experiment: Cytotoxicity against rat […] PC12 cells assessed as reduction in cell viability at 10 to 100 uM after 24 hrs by WST8-based CCK8 assay; type: toxicity; conditions: pc-12, 24 h
In short: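 PC12 Adh cells (rat pheochromocytoma-derived) grown in F-12K with 2.5% FBS, 15% horse serum and pen/strep at 37 °C, 5% CO2. Seeded at 5×10^3 cells/well; treated at 80% confluency with 10 or 100 µM for 24 h. 10% DMSO served as positive cytotoxicity control. CCK-8 added for 1 h at 37 °C, absorbance read at 450 nm. Viability given as % of untreated cells; at least three experiments in triplicate.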

[2] = Reactive carbonyl species trapping activity of compound assessed as MDA adduct formation at 10 mM preincubated for 24 hrs with MDA measured after 5 hrs by LCMS analysis; type: physicochemical; conditions: 10000 µM
[3] = Metal chelating activity of compound assessed as compound-Cu2+ complex formation at 2 mM after 10 mins in presence of CuSO4.5H2O by complexometric indicator murexide based UV-Vis spectrophotometric analysis; type: physicochemical; conditions: 2000 µM
In short: (§1)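 Compound (0.02-2 mM) incubated with CuSO4 (120 µM) for 10 min at rt, in 10 mM hexamine/HCl with 10 mM KCl (pH 5.0), or in buffer/MeOH 75:25 for poorly soluble compounds. Murexide added, 1 min more. The A485/A520 ratio gives free Cu2+ from a CuSO4 calibration curve (0-125 µM). % chelation is taken by difference from the no-compound control; triplicates.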

[4] = Reactive carbonyl species trapping activity of compound assessed as MGO adduct formation at 10 mM preincubated for 24 hrs with MGO measured after 15 mins by LCMS analysis; type: physicochemical; conditions: 0.25 h, 10000 µM
[5] = Reactive carbonyl species trapping activity of compound assessed as MGO adduct formation at 10 mM preincubated for 24 hrs with MGO measured after 24 hrs by LCMS analysis; type: physicochemical; conditions: 10000 µM
[6] = Metal chelating activity of compound assessed as compound-Cu2+ complex formation at 200 uM after 10 mins in presence of CuSO4.5H2O by complexometric indicator murexide based UV-Vis spectrophotometric analysis; type: physicochemical; in short: as §1
[7] = Metal chelating activity of compound assessed as compound-Cu2+ complex formation at 0.05 mM after 10 mins in presence of CuSO4.5H2O by complexometric indicator murexide based UV-Vis spectrophotometric analysis; type: physicochemical; conditions: 50 µM; in short: as §1
[8] = Antioxidant activity assessed as inhibition of AAPH-induced peroxyl radical generation measured as trolox equivalent at 10 uM preincubated for 30 mins followed by AAPH addition measured evey 60 secs for 60 cycles by ORAC-FL assay; type: functional; conditions: in the assay text read “90 secs” for “60 secs”
In short: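 Fluorescein (12 nM) preincubated with compound (1-20 µM) or Trolox standard (1-50 µM) in D-PBS, at least 30 min at 37 °C. Reaction started with AAPH (30 mM). Fluorescence (ex 485/em 520 nm) read every 90 s for 60 cycles. Net AUC is converted to Trolox equivalents via the Trolox calibration line. Values are reported at 10 µM, from at least three independent experiments in triplicate.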

[9] = Reactive carbonyl species trapping activity of compound assessed as MDA adduct formation at 10 mM preincubated for 24 hrs with MDA measured after 24 hrs by LCMS analysis; type: physicochemical; conditions: 10000 µM
[10] = Reactive carbonyl species trapping activity of compound assessed as MGO adduct formation at 10 mM preincubated for 24 hrs with MGO measured after 0.5 hrs by LCMS analysis; type: physicochemical; conditions: 10000 µM
[11] = Metal chelating activity of compound assessed as compound-Cu2+ complex formation at 0.02 mM after 10 mins in presence of CuSO4.5H2O by complexometric indicator murexide based UV-Vis spectrophotometric analysis; type: physicochemical; conditions: 20 µM; in short: as §1
[12] = Reactive carbonyl species trapping activity of compound assessed as MDA adduct formation at 10 mM preincubated for 24 hrs with MDA measured after 1 hr by LCMS analysis; type: physicochemical; conditions: 10000 µM
[13] = Metal chelating activity of compound assessed as compound-Cu2+ complex formation at 1 mM after 10 mins in presence of CuSO4.5H2O by complexometric indicator murexide based UV-Vis spectrophotometric analysis; type: physicochemical; conditions: 1000 µM; in short: as §1
[14] = Metal chelating activity of compound assessed as compound-Cu2+ complex formation at 0.1 mM after 10 mins in presence of CuSO4.5H2O by complexometric indicator murexide based UV-Vis spectrophotometric analysis; type: physicochemical; conditions: 100 µM; in short: as §1
[15] = Metal chelating activity of compound assessed as compound-Cu2+ complex formation at 0.08 mM after 10 mins in presence of CuSO4.5H2O by complexometric indicator murexide based UV-Vis spectrophotometric analysis; type: physicochemical; conditions: 80 µM; in short: as §1
[16] = Reactive carbonyl species trapping activity of compound assessed as MDA adduct formation at 10 mM preincubated for 24 hrs with MDA measured after 0.25 hrs by LCMS analysis; type: physicochemical; conditions: 10000 µM
[17] = Reactive carbonyl species trapping activity of compound assessed as MGO adduct formation at 10 mM preincubated for 24 hrs with MGO measured after 1 hr by LCMS analysis; type: physicochemical; conditions: 10000 µM
[18] = Reactive carbonyl species trapping activity of compound assessed as MGO adduct formation at 10 mM preincubated for 24 hrs with MGO measured after 0.25 hrs by LCMS analysis; type: physicochemical; conditions: 10000 µM
[19] = Metal chelating activity of compound assessed as compound-Cu2+ complex formation at 0.5 mM after 10 mins in presence of CuSO4.5H2O by complexometric indicator murexide based UV-Vis spectrophotometric analysis; type: physicochemical; conditions: 500 µM; in short: as §1
[20] = Reactive carbonyl species trapping activity of compound assessed as MDA adduct formation at 10 mM preincubated for 24 hrs with MDA measured after 0.5 hrs by LCMS analysis; type: physicochemical; conditions: 10000 µM
[21] = Reactive carbonyl species trapping activity of compound assessed as MGO adduct formation at 10 mM preincubated for 24 hrs with MGO measured after 5 hrs by LCMS analysis; type: physicochemical; conditions: 10000 µM
[22] = system: PC-12; experiment: Neuroprotective activity against MGO-induced apoptosis in rat PC12 cells assessed as reduction DNA fragmentation at 100 uM preincubated for 1 hr followed by MGO addition after 24 hrs by ELISA; type: functional, cell-based
In short: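 PC12 cells pretreated 1 h at 37 °C with compound (10 or 100 µM) in D-PBS, then exposed to MGO (2 mM) for 24 h. Lysates analysed by anti-histone/anti-DNA-peroxidase ELISA for cytoplasmic mono- and oligonucleosomes, with ABTS read-out at 405 nm. Cells without MGO were the control; MGO alone was the apoptosis standard.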

[23] = Reactive carbonyl species trapping activity of compound assessed as MDA adduct formation at 10 mM preincubated for 24 hrs measured after 15 mins by LCMS analysis; type: physicochemical; conditions: 0.25 h, 10000 µM

Activity [2]	Activity [3]	Activity [4]	Activity [5]	Activity [6]	Activity [7]	Activity [9]	Activity [10]	Activity [11]	Activity [12]	Activity [13]	Activity [14]	Activity [15]	Activity [16]	Activity [17]	Activity [18]	Activity [19]	Activity [20]	SMILES	Activity [1]	Activity (umolequiv/umol) [8]	further results
69%	76.14%	81%	100%	52.75%	14%	87%	85%	5.71%	68%	78.48%	29.96%	22.88%	50%	87%	81%	74.33%	67%	Cl.Cl.NCC(N)CCC(=O)N1CCN(C(=O)c2cc(O)c(O)c(O)c2)CC1 (configuration not stated)	Non-Toxic	0.89	Activity [21]: 88%
85%	74.74%	97%	98%	55.83%	20.77%	93%	98%	11.11%	81%	74.89%	42.39%	37.47%	74%	97%	97%	71.22%	75%	Cl.Cl.NCC(N)CCC(=O)NCCCn1cccc(O)c1=O (configuration not stated)	Non-Toxic	1.96	Activity [22]: Active; Activity [21]: 100%
85%	76.53%	97%	98%	53.23%	23.88%	84%	97%	11.76%	81%	74.59%	36.03%	31.08%	74%	98%	97%	71.58%	76%	Cl.Cl.NCC(N)CCC(=O)N1CCN(C(=O)CCn2cccc(O)c2=O)CC1 (configuration not stated)	Non-Toxic	0.99	Activity [21]: 99%
95%	95.45%	95%	100%	66.7%	24.69%	99%	98%	11.03%	92%	93.45%	40.91%	35.1%	76%	100%	95%	88.46%	82%	Cc1c(O)c(=O)ccn1CCCNC(=O)CCC(N)CN.Cl.Cl (configuration not stated)	Non-Toxic	1.01	Activity [23]: 76%; Activity [21]: 100%
75%	76.75%	97%	98%	59.96%	24.84%	86%	100%	12.16%	7%	76.43%	40.8%	35.49%	0%	98%	97%	73.21%	4%	Cl.Cl.NCC(N)CCCNC(=O)CCn1cccc(O)c1=O (configuration not stated)	Non-Toxic	1.03	Activity [21]: 99%
